Experiment [1] deals with T1, Ribosyldihydronicotinamide dehydrogenase [quinone] (Homo sapiens, UniProt P16083).
T1 sequence (P16083 whole entry): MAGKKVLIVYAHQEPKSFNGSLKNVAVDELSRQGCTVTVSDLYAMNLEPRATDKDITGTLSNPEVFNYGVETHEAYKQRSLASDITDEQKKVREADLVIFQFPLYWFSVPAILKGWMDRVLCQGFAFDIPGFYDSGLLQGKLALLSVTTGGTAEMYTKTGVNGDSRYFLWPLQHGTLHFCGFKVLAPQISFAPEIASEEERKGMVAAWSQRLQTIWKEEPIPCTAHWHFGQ
Description: Inhibition of recombinant human NQO2 assessed as change in rate of decolouration of DCPIP measured over 1 min by spectrophotometric method. The gist of the method:
(§1)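 The NQO2 enzymatic activity was followed spectrophotometrically as the decolouration of the blue redox dye 2,6-dichlorophenolindophenol (DCPIP) at pH 7.4.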

The subject of a further experiment is Plasmodium falciparum. The experiment is described as follows: Antimalarial activity against Plasmodium falciparum 3D7 asexual cultures grown under 5% haematocrit assessed as decrease in parasite DNA level by flow cytometry. It is filed as functional, organism-based. For orientation: Flow cytometry measures light scatter and fluorescence of single cells or particles in a stream.

Experiment [2] addresses T2, Ribosyldihydronicotinamide dehydrogenase [quinone] (Homo sapiens) (UniProt P16083).
T2 sequence (whole entry): T1 sequence (P16083 whole entry)
Description: Inhibition of recombinant human NQO2 assessed as change in rate of decolouration of DCPIP at 10 uM measured over 1 min by spectrophotometric method. The gist of the method: as §1

This passage reports IC50 and inhibition results from ChEMBL document CHEMBL4219166, “Evaluation of analogues of furan-amidines as inhibitors of NQO2” (Bioorg Med Chem Lett, 2018).

The source made the active and inactive calls. The rule behind the calls is not given here.

Usually IC50 stands for the concentration that gives 50% inhibition. Turning to `CC(=O)Nc1cccc(-c2ccc(-c3ccccc3)o2)c1`, the 50% inhibitory concentration (IC50) in experiment [1] turned out to be 1140 nM. Still for that read-out and setting: the same measure for `CC(=O)Nc1cccc(-c2ccc(-c3ccccc3)s2)c1`: 2000 nM. As to `CC(=N)Nc1ccc(-c2ccc(-c3ccccc3)s2)cc1`, the IC50 in the experiment on Plasmodium falciparum was 970 nM. Besides, the inhibition result in experiment [2] was “inactive”. Consider `Cn1cc(-c2ccccc2)nc1-c1ccc(C(=N)N)cc1`, for which the inhibition entry in experiment [2] was “inactive”.

For the molecule `CC(=O)Nc1ccc(-c2ccc(-c3ccccc3)o2)cc1`, in experiment [2], the inhibition result is “inactive”. Same read-out and setting: the same measure for `COC(=N)c1ccc(-c2ccc(-c3ccccc3)o2)cc1`: “inactive”.

`CC(=N)Nc1ccc(-c2ccc(-c3ccccc3)o2)cc1`: the IC50 in the experiment on Plasmodium falciparum turned out to be 770 nM. Besides, the inhibition result in experiment [2] was “inactive”. Take `N=C(N)c1ccc(-c2ccc(-c3ccc(C(=N)N)cc3)o2)cc1` [FURAMIDINE]: the IC50 with Plasmodium falciparum was found to be 0.5 nM. Regarding `N=C(N)c1ccc(-c2nc(-c3ccccc3)c[nH]2)cc1`, the IC50 in the experiment on Plasmodium falciparum was 5300 nM; in experiment [1], 1110 nM. Take `N=C(N)c1ccc(-c2ccc(-c3ccccc3)o2)cc1`: the IC50 in the experiment on Plasmodium falciparum came out at 1500 nM. As for `Cc1oc(-c2ccc(C(=N)N)cc2)cc1-c1ccccc1`, the inhibition result in experiment [2] was “inactive”. Same read-out and setting: then `N=C(NO)c1ccc(-c2ccc(-c3ccccc3)o2)cc1`, with “inactive”. As for `N=C(N)c1ccc(-c2ccc(-c3ccccc3)s2)cc1`, the figures for the IC50 (with Plasmodium falciparum; in experiment [1]) were 18900 nM and 773 nM, respectively.
